Bioassay records deposited in PubChem by several laboratories.
An excerpt weighted towards active compounds, which were near 12% of everything screened.
Cl transport mod: KCC2 cotransporter modulators, thallium flux, primary screen, cell-based, HEK293 KCC2, FluoZin-2 fluorescence, MLSMR | Solute carrier family 12 member 5 (Homo sapiens), Q9H2X9 | KCC2 cells, thallium flux FluoZin-2 fluorescence | B-score of Tl+ flux slope (higher = more flux/activation; lower = inhibition) at 10 µM | 2.2% of 190,000 active | AID 1456, 2008;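 active means thallium flux slope and its plate-corrected score both differing from the plate sample mean at a set confidence after two filtering rounds, in either direction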;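 further: slope of fluorescence scaled to starting intensity during 10 to 20 s after thallium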
Lmaj promast: Leishmania major promastigote growth inhibition, primary screen; Leishmania major promastigotes, resazurin fluorescence viability; inhibition, % at 10 µM; 9% of 200,000 active; in the data active means inhibition above about 50%;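 further: promastigotes grown with compound for 44 hours at 28 °C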
ROMK mod: ROMK potassium channel modulators, primary screen, cell-based, thallium flux, MLSMR library. AID 1918, 2009. ATP-sensitive inward rectifier potassium channel 1 (Homo sapiens), P48048. B-score at 10 µM. Tet-inducible ROMK, thallium flux fluorescence; actives lie on both sides. 2% of 130,000 active;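 active means signal ratio slope over the read window, or its plate-corrected B-score, at least 3 SD from the plate mean, either direction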;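 further: B-score of the F/F0 ratio slope over 7 to 12 s after thallium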
Target sequence (P48048 whole entry, looked up): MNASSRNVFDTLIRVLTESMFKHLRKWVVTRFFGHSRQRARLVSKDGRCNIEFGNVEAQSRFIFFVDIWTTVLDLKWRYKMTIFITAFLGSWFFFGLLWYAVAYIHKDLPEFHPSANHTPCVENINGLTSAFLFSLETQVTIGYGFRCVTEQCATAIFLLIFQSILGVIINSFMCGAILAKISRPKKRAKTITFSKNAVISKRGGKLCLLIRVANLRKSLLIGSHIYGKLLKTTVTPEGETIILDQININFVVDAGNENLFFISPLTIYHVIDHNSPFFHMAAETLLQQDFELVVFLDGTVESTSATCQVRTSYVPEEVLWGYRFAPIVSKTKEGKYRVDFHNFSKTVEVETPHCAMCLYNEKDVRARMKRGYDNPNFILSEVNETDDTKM
Diaphorase act: compounds boosting diaphorase resazurin reduction – biochemical, uHTS, resorufin fluorescence, counter-screen for diaphorase-coupled primary assays, primary screen | Diaphorase/resazurin coupled assay, 16 min; stronger effect = higher value; 1 = vehicle wells, 0 = NADH-free wells | activation factor at 20 µM | 0.005% of 190,000 active | AID 1229, 2008;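 active means diaphorase activity raised at least twofold by the compound at 20 µM; inactive means activation factor below 2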
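test system = bacterial diaphorase enzyme (C. kluyveri) | quantity = enzyme 0.07 U/mL final | reagent = NADH substrate 0.114 mM plus resazurin dye 0.1 mM, final | incubation = 16 min enzyme reaction, ambient temperature | buffer or medium = HEPES pH 7.4 buffer with MgCl2 and Tween 20 | signal = fluorescence of resorufin, 544 nm excitation, 590 nm emission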
WT yeast gro inh: growth inhibition of WT strain, primary screen, mitochondrial fusion inhibitor project, WT and mutant strains, chemical genetic | inhibition, % at 10 µM | mitochondrial fusion phenotypic screen | 2.1% of 190,000 active; in the data active means inhibition above about 58%; tested in S. cerevisiae
Diaph inh CS: diaphorase inhibitors and chemical oxidizers, primary screen, counter-screen for diaphorase-coupled primary assays, biochemical, uHTS, resorufin fluorescence. diaphorase resazurin-to-resorufin fluorescence, NADH, 16 min; bacterial (C. kluyveri) enzyme, not human. 0.69% of 190,000 active. inhibition, % at 20 µM. AID 1217, 2008;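 active means primary screen inhibition at 20 µM above a set limit, cut at about 50% in these data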;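 further: plate controls were DMSO with full reaction for no effect and wells lacking NADH for full effect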
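System: Diaphorase enzyme from Clostridium kluyveri | Amount: Enzyme working solution with 0.14 U/mL diaphorase | Benchmarks: No-NADH positive control and DMSO neutral control | Signal: Fluorescence of resorufin formed from resazurin, Ex 544/Em 590 nm | Schedule: 16-min room-temperature incubation before reading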
Starred values were filed as active, the others as inactive.

c1ccc(COc2ccc(CNCc3cccs3)cc2)cc1 was read as Lmaj promast 99.1*, ROMK mod -0.659, Diaphorase act 1.1, WT yeast gro inh 34.4 and Diaph inh CS -6.8.
Screening NC(=S)N/N=C\c1ccc(-c2cccc(Cl)c2Cl)o1 returned Cl transport mod 0.335, Lmaj promast 100.4*, ROMK mod 0.161, Diaphorase act 0.9, WT yeast gro inh 30.8 and Diaph inh CS 14.9.
`CCN1CCN(C(=O)C2(NC(=O)Nc3ccccc3Cl)CCCCC2)CC1` gave Cl transport mod 0.778, Lmaj promast 55.3*, Diaphorase act 0.9, WT yeast gro inh 7.7 and Diaph inh CS 9.8.
`COc1ccccc1NC(=O)N(Cc1ccco1)Cc1cc2ccc(C)c(C)c2[nH]c1=O` gave Cl transport mod -0.106, Lmaj promast 10.1, Diaphorase act 0.7, WT yeast gro inh 11.9 and Diaph inh CS 31.0.
For CC(=O)C1=C(c2ccccc2)NC(=S)NC1c1ccc(O)c(O)c1 (stereo not given) the results were Cl transport mod 0.0101, Lmaj promast -7.1, ROMK mod -0.0512, Diaphorase act 0.7, WT yeast gro inh 14.3 and Diaph inh CS 28.9.
`CCOc1ccc(-c2nnc(Nc3ccc(OC)c(C(=O)N4CCCCC4)c3)c3ccccc23)cc1` gave Cl transport mod -0.548, Lmaj promast 61.1*, Diaphorase act 0.8, WT yeast gro inh 10.6 and Diaph inh CS 17.5.
For Cc1nc2ccc(NC(=O)COc3cccc(F)c3)cc2s1 the results were Cl transport mod -0.966, Lmaj promast 1.4, ROMK mod 0.328, Diaphorase act 1, WT yeast gro inh 50.9 and Diaph inh CS 3.9.
`Cc1ccc(N2CN=C3SCC(=O)N3C2)cc1C` gave Cl transport mod 0.834, Lmaj promast 1.1, ROMK mod -0.0286, Diaphorase act 0.8, WT yeast gro inh 0.9 and Diaph inh CS 19.2.
For O=C(Cn1nnc2ccccc2c1=O)NCCc1ccc(F)cc1 the results were Cl transport mod -0.742, Lmaj promast -4.7, ROMK mod 0.108, Diaphorase act 1.1, WT yeast gro inh 2.8 and Diaph inh CS -11.0.
`OCC1(CC2CCCCO2)CCN(C/C=C/c2ccccc2)CC1` (stereo not given) gave Cl transport mod -1.07, Lmaj promast 88.5*, Diaphorase act 1.1, WT yeast gro inh 12.2 and Diaph inh CS -5.4.
Screening COc1ccccc1-c1noc(CSc2nc(N)cc(=O)[nH]2)n1 returned Cl transport mod -0.00247, Lmaj promast -11.8, ROMK mod 0.216, Diaphorase act 0.9, WT yeast gro inh 5.2 and Diaph inh CS 6.4.
For CC(C)(C)OC(=O)N/N=C\c1ccc([N+](=O)[O-])s1 the results were Cl transport mod -1.85, Lmaj promast 80.3*, Diaphorase act 1, WT yeast gro inh 72.9 and Diaph inh CS 1.9.
Cc1ccc(S(=O)(=O)N(CC(=O)NC2CCCC2)c2cccc(C)c2)cc1 was read as Cl transport mod 0.614, Lmaj promast 9.2, ROMK mod -0.53, Diaphorase act 1.1, WT yeast gro inh -1.4 and Diaph inh CS -5.8.
Screening CCOC(=O)N1CCC(N2CCN(CCC(C)C)C(CCO)C2)CC1 (stereo not given) returned Cl transport mod 0.66, Lmaj promast 20.6, ROMK mod 2.37, Diaphorase act 1, WT yeast gro inh 2.7 and Diaph inh CS -0.4.
`Fc1cc(F)cc(NC(=S)NCCCN2CCOCC2)c1` gave Cl transport mod 1.16, Lmaj promast 53.7*, ROMK mod 0.00696, Diaphorase act 1, WT yeast gro inh -6.7 and Diaph inh CS 4.7.
`CCn1c(C)nc2cc(C(=O)NNC(=S)NC(=O)c3ccccc3)ccc21` gave Cl transport mod -0.56, Lmaj promast 10.1, ROMK mod -0.0204, Diaphorase act 0.5, WT yeast gro inh -12.3 and Diaph inh CS 54.9*.
`Cc1cc(NCc2ccccn2)n2ncc(-c3ccccc3)c2n1` gave Cl transport mod -0.582.
For O=C(Nc1ccccc1CC[N+](=O)[O-])N1CCN(c2ccccc2)CC1 the results were Lmaj promast 3.0, ROMK mod -0.95, Diaphorase act 1.1, WT yeast gro inh 2.0 and Diaph inh CS -5.3.
Screening O=C(Cn1cnc([N+](=O)[O-])n1)N/N=C/c1cccc(Cl)c1 returned Cl transport mod -0.149, Lmaj promast 63.4*, ROMK mod 0.116, Diaphorase act 0.8, WT yeast gro inh -3.8 and Diaph inh CS 17.6.
CCC1CSC(Nc2ccc(C(=O)/C=C/c3ccc(OC)c(OC)c3)cc2)=N1 (stereo not given) was read as Cl transport mod 0.516, Lmaj promast 96.3*, ROMK mod -0.652, Diaphorase act 0.8, WT yeast gro inh 64.2* and Diaph inh CS 15.7.
Cc1cc2cc(CNC(=O)Nc3ccccc3)ccc2[nH]1 was read as Cl transport mod -0.394, Lmaj promast 0.0, ROMK mod -0.00224, Diaphorase act 1, WT yeast gro inh -54.2 and Diaph inh CS 3.7.
For CCc1n[nH]c(=S)n1/N=C/c1ccc2c(c1)OCO2 the results were Cl transport mod -0.166, Lmaj promast -6.2, Diaphorase act 0.8, WT yeast gro inh 14.7 and Diaph inh CS 21.3.
For CC(=O)NC1C(c2nc3ccccc3s2)=C(c2ccccc2)C(=O)N1c1ccc(C)cc1 (stereo not given) the results were Cl transport mod -1.45, Lmaj promast 96.9*, ROMK mod -0.167, Diaphorase act 0.8, WT yeast gro inh 68.0* and Diaph inh CS 18.1.
Cn1c(SCC(=O)Nc2cccc(S(=O)(=O)NC3=NCCCCC3)c2)nnc1-c1ccccc1 was read as Cl transport mod 0.325, Lmaj promast 3.6, ROMK mod -0.0366, Diaphorase act 0.9, WT yeast gro inh -3.9 and Diaph inh CS 10.1.
`Cc1ccc(S(=O)(=O)c2nc(Nc3nccs3)sc2Cl)cc1` gave Cl transport mod -0.107, Lmaj promast -3.2, Diaphorase act 0.8, WT yeast gro inh 62.0* and Diaph inh CS 18.4.
Cc1ccc(NC(=S)N(CCCN2CCN(C)CC2)Cc2cccs2)cc1C was read as Cl transport mod -0.854, Lmaj promast 33.7, ROMK mod 1.06, Diaphorase act 0.9, WT yeast gro inh 6.0 and Diaph inh CS 8.7.
`COc1cccc(CNc2nc(-c3cccnc3)nc3ccccc23)c1` gave Cl transport mod -0.561, Lmaj promast 76.1*, Diaphorase act 0.9, WT yeast gro inh 26.6 and Diaph inh CS 11.7.
For O=C(NCc1ccc(Cl)cc1)C1CCN(S(=O)(=O)c2cc([N+](=O)[O-])ccc2Cl)CC1 the results were Cl transport mod 0.12, Lmaj promast 79.5*, Diaphorase act 0.9, WT yeast gro inh -20.5 and Diaph inh CS 10.8.
